Experiments:
[1] = target: Serotonin 2 (5-HT2) receptor (Rattus norvegicus, UniProt P30994+P08909+P14842); test: Affinity for 5-hydroxytryptamine 2 receptor binding sites by its ability to displace [3H]spiperone from rat frontal cortex.
Mus musculus = species: Mus musculus; test: Ability to inhibit apomorphine-induced climbing behavior in mice.; type: functional
How it was run: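 Male CD-1 mice (18–30 g) were adapted for 1 h in wire-mesh cages, 8 per dose group. Distilled water or drug was given ip 30 or 60 min before apomorphine 1.5 mg/kg sc.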

Rattus norvegicus = species: Rattus norvegicus; test: Ability to block apomorphine-induced stereotypy in rats.; type: functional
How it was run: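 Male Wistar rats (150–250 g), 6–10 per dose group, given distilled water or test drug ip; apomorphine 1.5 mg/kg sc 50 min later. Rats were placed singly in cages and scored 10 min afterwards for continuous stereotyped licking or sniffing. Inhibition was the number of animals protected versus controls. ED50 was obtained by probit analysis.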

Structure (SMILES): COc1ccc(NC(C)=O)cc1OCCCN1CCC(c2noc3cc(F)ccc23)CC1
- IC50 [1]: 3.8 nM
- ED50 (Mus musculus): 0.6 mg/kg
- ED50 (Rattus norvegicus): 30.1 mg/kg

Structure (SMILES): CC(=O)c1ccc(OCCCN2CCC(c3noc4cc(F)ccc34)CC2)c(C)c1
- ED50 (Mus musculus): 0.25 mg/kg
- ED50 (Rattus norvegicus): 31.4 mg/kg

Structure (SMILES): CC(=O)c1ccc2c(c1)OCC(CCN1CCC(c3noc4cc(F)ccc34)CC1)O2 (stereo unspecified)
- IC50 [1]: 91 nM
- ED50 (Mus musculus): 13.7 mg/kg
- ED50 (Rattus norvegicus): > 80 mg/kg

Structure (SMILES): COc1ccccc1OCCCN1CCC(c2noc3cc(F)ccc23)CC1
- IC50 [1]: 5.2 nM
- ED50 (Mus musculus): 0.48 mg/kg
- ED50 (Rattus norvegicus): 9.7 mg/kg

Structure (SMILES): COc1cc(/C(C)=N\N)ccc1OCCCN1CCC(c2noc3cc(F)ccc23)CC1
- IC50 [1]: 20 nM
- ED50 (Mus musculus): 0.64 mg/kg
- ED50 (Rattus norvegicus): 17.4 mg/kg

Structure (SMILES): COc1cc(C(C)=O)ccc1OCCCCN1CCC(c2noc3ccccc23)CC1
- IC50 [1]: 34 nM
- ED50 (Mus musculus): 1.6 mg/kg
- ED50 (Rattus norvegicus): 17 mg/kg

Structure (SMILES): COc1cc(C(N)=O)ccc1OCCCN1CCC(c2noc3cc(F)ccc23)CC1
- IC50 [1]: 0.9 nM
- ED50 (Mus musculus): 1.6 mg/kg
- ED50 (Rattus norvegicus): 22.7 mg/kg

Structure (SMILES): COc1cc(C(=O)c2ccccc2)ccc1OCCCN1CCC(c2noc3cc(F)ccc23)CC1
- IC50 [1]: 241 nM
- ED50 (Mus musculus): 18.1 mg/kg
- ED50 (Rattus norvegicus): > 80 mg/kg

Structure (SMILES): COc1cc(C(C)=O)ccc1OCCN1CCC(c2noc3cc(F)ccc23)CC1
- IC50 [1]: 67 nM
- ED50 (Mus musculus): 5.3 mg/kg
- ED50 (Rattus norvegicus): > 80 mg/kg

Structure (SMILES): COc1cc(C(C)=O)ccc1NCCCN1CCC(c2noc3cc(F)ccc23)CC1
- IC50 [1]: 18 nM
- ED50 (Mus musculus): 0.26 mg/kg
- ED50 (Rattus norvegicus): 9.3 mg/kg

Structure (SMILES): COc1cc2cc[nH]c2cc1OCCCN1CCC(c2noc3cc(F)ccc23)CC1
- IC50 [1]: 3.2 nM
- ED50 (Mus musculus): 2.7 mg/kg
- ED50 (Rattus norvegicus): 8.6 mg/kg

Structure (SMILES): CCC(=O)c1ccc(OCCCN2CCC(c3noc4cc(F)ccc34)CC2)c(OC)c1
- IC50 [1]: 11 nM
- ED50 (Mus musculus): 0.77 mg/kg
- ED50 (Rattus norvegicus): > 20 mg/kg

Structure (SMILES): Fc1ccc2c(C3CCN(CCCOc4ccccc4)CC3)noc2c1
- IC50 [1]: 33 nM
- ED50 (Mus musculus): 0.62 mg/kg
- ED50 (Rattus norvegicus): 7.1 mg/kg

Structure (SMILES): COc1cc(C(C)=O)ccc1OCCN1CCC(c2noc3ccccc23)CC1
- IC50 [1]: 26 nM
- ED50 (Mus musculus): 7.4 mg/kg

Structure (SMILES): Nc1ccccc1OCCCN1CCC(c2noc3cc(F)ccc23)CC1
- ED50 (Mus musculus): 0.42 mg/kg
- ED50 (Rattus norvegicus): 5.5 mg/kg

Structure (SMILES): CC(=O)c1ccc(OCCCN2CCC(c3noc4cc(F)ccc34)CC2)c(O)c1
- IC50 [1]: 2.9 nM
- ED50 (Mus musculus): 0.054 mg/kg
- ED50 (Rattus norvegicus): 0.7 mg/kg

Structure (SMILES): CC(=O)c1ccc(OCCCN2CCC(c3noc4cc(F)ccc34)CC2)c(N(C)C)c1
- IC50 [1]: 16 nM
- ED50 (Mus musculus): 0.15 mg/kg
- ED50 (Rattus norvegicus): 4.3 mg/kg

Structure (SMILES): COc1cc(C(C)O)ccc1OCCCN1CCC(c2noc3cc(F)ccc23)CC1 (stereo unspecified)
- IC50 [1]: 22 nM
- ED50 (Mus musculus): 0.12 mg/kg
- ED50 (Rattus norvegicus): 22.7 mg/kg

Structure (SMILES): CC(=O)c1ccc(OCCCN2CCC(c3noc4cc(F)ccc34)CC2)cc1C
- IC50 [1]: 36 nM
- ED50 (Mus musculus): 1.2 mg/kg
- ED50 (Rattus norvegicus): 52.3 mg/kg

Structure (SMILES): COc1cc(C(C)=O)ccc1OCCCN1CCC(c2noc3ccccc23)CC1
- IC50 [1]: 3.5 nM
- ED50 (Mus musculus): 0.67 mg/kg
- ED50 (Rattus norvegicus): 20.8 mg/kg

Structure (SMILES): CNc1cc(C(C)=O)ccc1OCCCN1CCC(c2noc3cc(F)ccc23)CC1
- IC50 [1]: 42 nM
- ED50 (Mus musculus): 0.15 mg/kg
- ED50 (Rattus norvegicus): 47.6 mg/kg

Structure (SMILES): CC(=O)c1cc(C)ccc1OCCCN1CCC(c2noc3cc(F)ccc23)CC1
- IC50 [1]: 153 nM
- ED50 (Mus musculus): 5.6 mg/kg
- ED50 (Rattus norvegicus): 25.1 mg/kg

Structure (SMILES): COc1cc(OCCCN2CCC(c3noc4cc(F)ccc34)CC2)ccc1C(C)=O
- IC50 [1]: 23 nM
- ED50 (Mus musculus): 0.28 mg/kg
- ED50 (Rattus norvegicus): 8.2 mg/kg

Structure (SMILES): COc1cc(C(=O)N(C)C)ccc1OCCCN1CCC(c2noc3cc(F)ccc23)CC1
- IC50 [1]: 5.2 nM
- ED50 (Mus musculus): 0.72 mg/kg
- ED50 (Rattus norvegicus): 26.7 mg/kg

Structure (SMILES): COc1cc(C(C)=O)ccc1OCCCN1CCC(c2noc3ccc(F)cc23)CC1
- IC50 [1]: 122 nM
- ED50 (Mus musculus): 5.2 mg/kg
- ED50 (Rattus norvegicus): > 80 mg/kg

Structure (SMILES): CC(=O)c1ccc(OCCCN2CCC(c3noc4cc(F)ccc34)CC2)cc1
- IC50 [1]: 5.5 nM
- ED50 (Mus musculus): 0.84 mg/kg
- ED50 (Rattus norvegicus): 5.7 mg/kg

Structure (SMILES): CC(=O)Nc1cc(C(C)=O)ccc1OCCCN1CCC(c2noc3cc(F)ccc23)CC1
- IC50 [1]: 20 nM
- ED50 (Mus musculus): 0.049 mg/kg
- ED50 (Rattus norvegicus): 21.1 mg/kg

Structure (SMILES): COc1ccc(N)cc1OCCCN1CCC(c2noc3cc(F)ccc23)CC1
- IC50 [1]: 2 nM
- ED50 (Mus musculus): 0.16 mg/kg
- ED50 (Rattus norvegicus): 13 mg/kg

Structure (SMILES): CNc1ccccc1OCCCN1CCC(c2noc3cc(F)ccc23)CC1
- IC50 [1]: 17 nM
- ED50 (Mus musculus): 0.81 mg/kg
- ED50 (Rattus norvegicus): 22.3 mg/kg

Structure (SMILES): COc1cc(C(C)=O)ccc1SCCCN1CCC(c2noc3cc(F)ccc23)CC1
- IC50 [1]: 41 nM
- ED50 (Mus musculus): 2 mg/kg
- ED50 (Rattus norvegicus): 13.6 mg/kg

Structure (SMILES): C=C(C)c1ccc(OCCCN2CCC(c3noc4cc(F)ccc34)CC2)c(OC)c1
- IC50 [1]: 20 nM
- ED50 (Mus musculus): 0.55 mg/kg
- ED50 (Rattus norvegicus): 25 mg/kg

Structure (SMILES): COc1cc(C(C)=O)ccc1OCCCCN1CCC(c2noc3cc(Cl)ccc23)CC1
- IC50 [1]: 143 nM
- ED50 (Mus musculus): 2.4 mg/kg
- ED50 (Rattus norvegicus): 9.7 mg/kg

Structure (SMILES): COc1cc(C(C)=O)ccc1OCCCN1CCC(c2noc3cc(Cl)ccc23)CC1
- IC50 [1]: 4.9 nM
- ED50 (Mus musculus): 3.3 mg/kg
- ED50 (Rattus norvegicus): > 80 mg/kg

Structure (SMILES): COc1cc(C#N)ccc1OCCCN1CCC(c2noc3cc(F)ccc23)CC1
- IC50 [1]: 45 nM
- ED50 (Mus musculus): 1 mg/kg
- ED50 (Rattus norvegicus): 15.7 mg/kg

Structure (SMILES): CCc1ccc(OCCCN2CCC(c3noc4cc(F)ccc34)CC2)c(OC)c1
- IC50 [1]: 16 nM
- ED50 (Mus musculus): 0.18 mg/kg
- ED50 (Rattus norvegicus): 9.5 mg/kg

Structure (SMILES): CSc1cc(C(C)=O)ccc1OCCCN1CCC(c2noc3cc(F)ccc23)CC1
- IC50 [1]: 170 nM
- ED50 (Mus musculus): 20 mg/kg

Structure (SMILES): COc1cc(C(C)=O)ccc1OCCN1CCC(c2noc3cc(Cl)ccc23)CC1
- IC50 [1]: 45 nM
- ED50 (Mus musculus): > 20 mg/kg

Structure (SMILES): COc1cc(C(=O)C(F)(F)F)ccc1OCCCN1CCC(c2noc3cc(F)ccc23)CC1
- IC50 [1]: 38 nM
- ED50 (Mus musculus): 2.2 mg/kg
- ED50 (Rattus norvegicus): > 20 mg/kg

Structure (SMILES): CCCCC(=O)c1ccc(OCCCN2CCC(c3noc4cc(F)ccc34)CC2)c(OC)c1
- IC50 [1]: 89 nM
- ED50 (Mus musculus): 0.78 mg/kg
- ED50 (Rattus norvegicus): 16.9 mg/kg

Structure (SMILES): CC(=O)c1cccc(OCCCN2CCC(c3noc4cc(F)ccc34)CC2)c1
- IC50 [1]: 63 nM
- ED50 (Mus musculus): 0.39 mg/kg
- ED50 (Rattus norvegicus): 6.4 mg/kg

Structure (SMILES): CCOc1cc(C(C)=O)ccc1OCCCN1CCC(c2noc3cc(F)ccc23)CC1
- IC50 [1]: 3.8 nM
- ED50 (Mus musculus): 0.56 mg/kg
- ED50 (Rattus norvegicus): 14.5 mg/kg

Structure (SMILES): COc1cc(C(C)=O)cc(OC)c1OCCCN1CCC(c2noc3cc(F)ccc23)CC1
- IC50 [1]: < 10 nM
- ED50 (Mus musculus): 0.72 mg/kg
- ED50 (Rattus norvegicus): 13.6 mg/kg

Structure (SMILES): COc1cc(C(C)=O)ccc1OCCCCN1CCC(c2noc3cc(F)ccc23)CC1
- IC50 [1]: 8.5 nM
- ED50 (Mus musculus): 0.68 mg/kg
- ED50 (Rattus norvegicus): 7.5 mg/kg

Structure (SMILES): COc1cc(Br)ccc1OCCCN1CCC(c2noc3cc(F)ccc23)CC1
- IC50 [1]: 49 nM
- ED50 (Mus musculus): 1.6 mg/kg
- ED50 (Rattus norvegicus): 15.3 mg/kg

Structure (SMILES): CC(O)c1ccc(OCCCN2CCC(c3noc4cc(F)ccc34)CC2)c(O)c1 (stereo unspecified)
- IC50 [1]: 53 nM
- ED50 (Mus musculus): 0.058 mg/kg
- ED50 (Rattus norvegicus): 3.6 mg/kg

Structure (SMILES): COc1cc(/C(C)=N\O)ccc1OCCCN1CCC(c2noc3cc(F)ccc23)CC1
- IC50 [1]: 0.7 nM
- ED50 (Mus musculus): 1.1 mg/kg
- ED50 (Rattus norvegicus): > 80 mg/kg

Structure (SMILES): COc1cc2c(cc1OCCCN1CCC(c3noc4cc(F)ccc34)CC1)CCCC2=O
- IC50 [1]: < 10 nM
- ED50 (Mus musculus): 2.3 mg/kg
- ED50 (Rattus norvegicus): 25 mg/kg

— ChEMBL document CHEMBL1128281 (J Med Chem, 1995)
